# Data from ChEMBL document CHEMBL5143722, “Antimicrobial Peptides against Multidrug-Resistant Pseudomonas aeruginosa Biofilm from Cystic Fibrosis Patients” (J Med Chem, 2022).
# Activity calls are given as the source filed them. The rule behind the calls is not given here.
# Legend:
# Pseudomonas aeruginosa [1] = test: Antibiofilm activity against Pseudomonas aeruginosa clinical isolate 24 assessed as inhibition of biofilm formation at sub-inhibitory concentration incubated for 24 hrs by crystal violet staining based microtiter plate method; format: functional, organism-based
# How it was run: (§1)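 Washed overnight cultures in BM2 medium at 1 × 10^6 CFU/mL with 2-fold serial peptide dilutions in a U-bottom 96-well plate. Incubated 24 h at 37 °C without agitation. Unattached cells washed off, then 0.1% crystal violet stain read at 590 nm. No-bacteria blanks. Biomass expressed as % of untreated biofilm. At least three biological repeats.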
# Pseudomonas aeruginosa [2] = test: Antibiofilm activity against Pseudomonas aeruginosa clinical isolate 25 assessed as inhibition of biofilm formation at sub-inhibitory concentration incubated for 24 hrs by crystal violet staining based microtiter plate method; format: functional, organism-based; how it was run: as §1
# Pseudomonas aeruginosa [3] = test: Antibiofilm activity against Pseudomonas aeruginosa clinical isolate 46 assessed as inhibition of biofilm formation at sub-inhibitory concentration incubated for 24 hrs by crystal violet staining based microtiter plate method; format: functional, organism-based; how it was run: as §1
# Pseudomonas aeruginosa [4] = test: Antibiofilm activity against Pseudomonas aeruginosa clinical isolate 53 assessed as inhibition of biofilm formation at sub-inhibitory concentration incubated for 24 hrs by crystal violet staining based microtiter plate method; format: functional, organism-based; how it was run: as §1
# Pseudomonas aeruginosa [5] = test: Antibiofilm activity against Pseudomonas aeruginosa clinical isolate 71 assessed as inhibition of biofilm formation at sub-inhibitory concentration incubated for 24 hrs by crystal violet staining based microtiter plate method; format: functional, organism-based; how it was run: as §1
# Pseudomonas aeruginosa [6] = test: Antibiofilm activity against Pseudomonas aeruginosa clinical isolate 72 assessed as inhibition of biofilm formation at sub-inhibitory concentration incubated for 24 hrs by crystal violet staining based microtiter plate method; format: functional, organism-based; how it was run: as §1
# Pseudomonas aeruginosa [7] = test: Antibiofilm activity against Pseudomonas aeruginosa clinical isolate 99 assessed as inhibition of biofilm formation at sub-inhibitory concentration incubated for 24 hrs by crystal violet staining based microtiter plate method; format: functional, organism-based; how it was run: as §1
# Pseudomonas aeruginosa [8] = test: Antibiofilm activity against Pseudomonas aeruginosa clinical isolate 629 assessed as inhibition of biofilm formation at sub-inhibitory concentration incubated for 24 hrs by crystal violet staining based microtiter plate method; format: functional, organism-based; how it was run: as §1
# Pseudomonas aeruginosa [9] = test: Induction of biofilm degradation of Pseudomonas aeruginosa clinical isolate 24 incubated for 1 hr by crystal violet staining analysis relative to control; format: functional; conditions: dose 50.0 µM
# How it was run: (§2)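 Bacteria at 1 × 10^6 CFU/mL in BM2 grown static at 37 °C for 24 h to form biofilm. Wells rinsed of unattached cells, then exposed for 1 h to serial peptide dilutions (1.56–50 μM). Washed, stained with 0.1% crystal violet, A590 read. Biomass given as % of untreated biofilm; no-bacteria wells as blanks. At least three biological repeats.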
# Pseudomonas aeruginosa [10] = test: Induction of biofilm degradation of Pseudomonas aeruginosa clinical isolate 25 at 50 uM incubated for 1 hr by crystal violet staining analysis relative to control; format: functional; how it was run: as §2
# Pseudomonas aeruginosa [11] = test: Induction of biofilm degradation of Pseudomonas aeruginosa clinical isolate 29 at 50 uM incubated for 1 hr by crystal violet staining analysis relative to control; format: functional; how it was run: as §2
# Pseudomonas aeruginosa [12] = test: Induction of biofilm degradation of Pseudomonas aeruginosa clinical isolate 40 at 50 uM incubated for 1 hr by crystal violet staining analysis relative to control; format: functional; how it was run: as §2
# Pseudomonas aeruginosa [13] = test: Induction of biofilm degradation of Pseudomonas aeruginosa clinical isolate 46 at 50 uM incubated for 1 hr by crystal violet staining analysis relative to control; format: functional; how it was run: as §2
# Pseudomonas aeruginosa [14] = test: Induction of biofilm degradation of Pseudomonas aeruginosa clinical isolate 52 at 50 uM incubated for 1 hr by crystal violet staining analysis relative to control; format: functional; how it was run: as §2
# Pseudomonas aeruginosa [15] = test: Induction of biofilm degradation of Pseudomonas aeruginosa clinical isolate 53 at 50 uM incubated for 1 hr by crystal violet staining analysis relative to control; format: functional; how it was run: as §2
# Pseudomonas aeruginosa [16] = test: Induction of biofilm degradation of Pseudomonas aeruginosa clinical isolate 71 at 50 uM incubated for 1 hr by crystal violet staining analysis relative to control; format: functional; how it was run: as §2
# Pseudomonas aeruginosa [17] = test: Induction of biofilm degradation of Pseudomonas aeruginosa clinical isolate 72 at 50 uM incubated for 1 hr by crystal violet staining analysis relative to control; format: functional; how it was run: as §2
# Pseudomonas aeruginosa [18] = test: Induction of biofilm degradation of Pseudomonas aeruginosa clinical isolate 82 at 50 uM incubated for 1 hr by crystal violet staining analysis relative to control; format: functional; how it was run: as §2
# Pseudomonas aeruginosa [19] = test: Induction of biofilm degradation of Pseudomonas aeruginosa clinical isolate 99 at 50 uM incubated for 1 hr by crystal violet staining analysis relative to control; format: functional; how it was run: as §2
# Pseudomonas aeruginosa [20] = test: Induction of biofilm degradation of Pseudomonas aeruginosa clinical isolate 172 at 50 uM incubated for 1 hr by crystal violet staining analysis relative to control; format: functional; how it was run: as §2
# Pseudomonas aeruginosa [21] = test: Induction of biofilm degradation of Pseudomonas aeruginosa clinical isolate 238 at 50 uM incubated for 1 hr by crystal violet staining analysis relative to control; format: functional; how it was run: as §2
# Pseudomonas aeruginosa [22] = test: Induction of biofilm degradation of Pseudomonas aeruginosa clinical isolate 251 at 50 uM incubated for 1 hr by crystal violet staining analysis; format: functional; how it was run: as §2
# Pseudomonas aeruginosa [23] = test: Induction of biofilm degradation of Pseudomonas aeruginosa clinical isolate 629 at 50 uM incubated for 1 hr by crystal violet staining analysis relative to control; format: functional; how it was run: as §2
# Pseudomonas aeruginosa [24] = test: Induction of biofilm degradation of Pseudomonas aeruginosa clinical isolate 995 at 50 uM incubated for 1 hr by crystal violet staining analysis relative to control; format: functional; how it was run: as §2
# Pseudomonas aeruginosa [25] = test: Induction of biofilm degradation of Pseudomonas aeruginosa PAO1 at 50 uM incubated for 1 hr by crystal violet staining analysis relative to control; format: functional; how it was run: as §2
# Pseudomonas aeruginosa [26] = test: Induction of biofilm degradation of Pseudomonas aeruginosa clinical isolate 24 at sub MIC concentration incubated for 1 hr by crystal violet staining analysis; format: functional; how it was run: as §2
# Pseudomonas aeruginosa [27] = test: Induction of biofilm degradation of Pseudomonas aeruginosa clinical isolate 40 at sub MIC concentration incubated for 1 hr by crystal violet staining analysis; format: functional; how it was run: as §2
# Pseudomonas aeruginosa [28] = test: Induction of biofilm degradation of Pseudomonas aeruginosa clinical isolate 53 at sub MIC concentration incubated for 1 hr by crystal violet staining analysis; format: functional; how it was run: as §2
# Pseudomonas aeruginosa [29] = test: Induction of biofilm degradation of Pseudomonas aeruginosa clinical isolate 59 at <12.5 uM incubated for 1 hr by crystal violet staining analysis; format: functional; how it was run: as §2
# Pseudomonas aeruginosa [30] = test: Antibiofilm activity against Pseudomonas aeruginosa clinical isolate 46 in basal medium 2 at 12.5 to 100 uM incubated for 24 hrs by resazurin staining based microtiter plate method; format: functional, organism-based; conditions: dose 12.5-100 µM
# Pseudomonas aeruginosa [31] = test: Antibiofilm activity against Pseudomonas aeruginosa clinical isolate 82 in basal medium 2 at 12.5 to 100 uM incubated for 24 hrs by resazurin staining based microtiter plate method; format: functional, organism-based; conditions: dose 12.5-100 µM
# Pseudomonas aeruginosa [32] = test: Inhibition of biofilm formation of Pseudomonas aeruginosa clinical isolate 24 derived from cystic fibrosis patient sputum at 0.78 to 25 uM by crystal violet based staining analysis; format: functional, organism-based; conditions: dose 0.78-25 µM
# How it was run: (§3)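 CF patient sputum diluted 10-fold with BM2, bacteria added with serial peptide dilutions starting from the highest MIC per isolate. Inoculum suspension 1 × 10^6 CFU/mL. Incubated 24 h at 37 °C without agitation. Unattached cells washed away, then 0.1% crystal violet staining and A590. Biomass given as % of untreated, with no-bacteria blanks.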
# Pseudomonas aeruginosa [33] = test: Inhibition of biofilm formation of Pseudomonas aeruginosa clinical isolate 24 derived from cystic fibrosis patient sputum at 0.09 to 3.12 uM by crystal violet based staining analysis; format: functional, organism-based; conditions: dose 0.09-3.12 µM; how it was run: as §3
# Pseudomonas aeruginosa [34] = test: Inhibition of biofilm formation of Pseudomonas aeruginosa clinical isolate 82 derived from cystic fibrosis patient sputum at 0.09 to 3.12 uM by crystal violet based staining analysis; format: functional, organism-based; conditions: dose 0.09-3.12 µM; how it was run: as §3
# Pseudomonas aeruginosa [35] = test: Inhibition of biofilm formation of Pseudomonas aeruginosa PAO1 in patient derived CF-sputum at 0.09 to 3.12 uM by crystal violet based staining analysis; format: functional, organism-based; conditions: dose 0.09-3.12 µM; how it was run: as §3
compound,measurement,setting,value
CC[C@H](C)[C@H](NC(=O)[C@H](CCCCN)NC(=O)[C@H](CCC(=O)O)NC(=O)[C@H](CCCCN)NC(=O)[C@H](CO)NC(=O)[C@H](CCCCN)NC(=O)[C@H](CCCNC(=N)N)NC(=O)[C@H](Cc1ccccc1)NC(=O)[C@H](Cc1ccccc1)NC(=O)[C@H](CC(=O)O)NC(=O)CNC(=O)[C@H](CC(C)C)NC(=O)[C@@H](N)CC(C)C)C(=O)NCC(=O)N[C@@H](CCCCN)C(=O)N[C@@H](CCC(=O)O)C(=O)N[C@@H](Cc1ccccc1)C(=O)N[C@@H](CCCCN)C(=O)N[C@@H](CCCNC(=N)N)C(=O)N[C@H](C(=O)N[C@H](C(=O)N[C@@H](CCC(N)=O)C(=O)N[C@@H](CCCNC(=N)N)C(=O)N[C@H](C(=O)N[C@@H](CCCCN)C(=O)N[C@@H](CC(=O)O)C(=O)N[C@@H](Cc1ccccc1)C(=O)N[C@@H](CC(C)C)C(=O)N[C@@H](CCCNC(=N)N)C(=O)N[C@@H](CC(N)=O)C(=O)N[C@@H](CC(C)C)C(=O)N[C@H](C(=O)N1CCC[C@H]1C(=O)N[C@@H](CCCNC(=N)N)C(=O)N[C@H](C(=O)N[C@@H](CCC(=O)O)C(=O)N[C@@H](CO)C(N)=O)[C@@H](C)O)C(C)C)[C@@H](C)CC)C(C)C)[C@@H](C)CC,inhibition,Pseudomonas aeruginosa [1],Active
same,inhibition,Pseudomonas aeruginosa [2],Active
same,inhibition,Pseudomonas aeruginosa [3],Active
same,inhibition,Pseudomonas aeruginosa [4],Active
same,inhibition,Pseudomonas aeruginosa [5],Active
same,inhibition,Pseudomonas aeruginosa [6],Active
same,inhibition,Pseudomonas aeruginosa [7],Active
same,inhibition,Pseudomonas aeruginosa [8],Active
same,Activity,Pseudomonas aeruginosa [9],60%
same,Activity,Pseudomonas aeruginosa [10],60%
same,Activity,Pseudomonas aeruginosa [11],60%
same,Activity,Pseudomonas aeruginosa [12],60%
same,Activity,Pseudomonas aeruginosa [13],60%
same,Activity,Pseudomonas aeruginosa [14],60%
same,Activity,Pseudomonas aeruginosa [15],60%
same,Activity,Pseudomonas aeruginosa [16],60%
same,Activity,Pseudomonas aeruginosa [17],60%
same,Activity,Pseudomonas aeruginosa [18],60%
same,Activity,Pseudomonas aeruginosa [19],60%
same,Activity,Pseudomonas aeruginosa [20],60%
same,Activity,Pseudomonas aeruginosa [21],60%
same,Activity,Pseudomonas aeruginosa [22],60%
same,Activity,Pseudomonas aeruginosa [23],60%
same,Activity,Pseudomonas aeruginosa [24],60%
same,Activity,Pseudomonas aeruginosa [25],60%
same,Activity,Pseudomonas aeruginosa [26],Active
same,Activity,Pseudomonas aeruginosa [27],Active
same,Activity,Pseudomonas aeruginosa [28],Active
same,Activity,Pseudomonas aeruginosa [29],Active
same,Activity,Pseudomonas aeruginosa [30],Active
same,Activity,Pseudomonas aeruginosa [31],Active
same,inhibition,Pseudomonas aeruginosa [32],Active
same,inhibition,Pseudomonas aeruginosa [33],Active
same,inhibition,Pseudomonas aeruginosa [34],Active
same,inhibition,Pseudomonas aeruginosa [35],Active
